Series [1] relates to Trypanosoma cruzi. Description: Antiparasitic activity against Trypanosoma cruzi Y strain trypomastigotes assessed as reduction in parasite viability after 24 hrs by Neubauer chamber counting method. The format is functional, organism-based. Summed up:
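Y strain trypomastigotes collected from Vero cell supernatant, plated at 4 × 10^5 per well, treated in triplicate for 24 h at 37 °C, 5% CO2; benznidazole positive control. Motile (viable) parasites counted in Neubauer chamber, untreated wells = 100%. IC50 by nonlinear regression from at least seven concentrations.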

The nature of series [2]: Cytotoxicity against BALB/c mouse splenocyte incubated for 24 hrs by [3H]-thymidine incorporation based counter beta irradiation method. It counts as cell-based. To be noted: splenocytes. Summed up:
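BALB/c splenocytes, 5 × 10^6 cells/well in RPMI-1640 + 10% inactivated FBS. Compounds from 10 mg/mL DMSO stock, serially diluted to […] (units as printed), in triplicate. Saponin 0.1 mg/mL positive control; medium + DMSO negative (=100%). 3H-thymidine 1.0 added, 24 h at 37 °C, 5% CO2, beta counting; highest concentration giving >90% incorporation taken as non-toxic.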

In a further series the target is Cruzipain (Trypanosoma cruzi, UniProt P25779). Description: Inhibition of recombinant Trypanosoma cruzi cruzain using Z-FR-AMC as substrate and measured at 12 sec interval for 5 mins by fluorimetric analysis. In outline: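 Cruzain (1 nM) in 0.1 M sodium acetate pH 5.5, 0.01% Triton X-100, 1 mM β-mercaptoethanol, substrate Z-FR-AMC, no pre-incubation. Fluorescence read at 25 °C every 12 s for 5 min; rates from initial velocities versus DMSO control. Screened at 300, 200 or 100 (solubility-limited). At least two independent experiments, each in triplicate.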
Cruzipain, sequence (P25779 whole entry): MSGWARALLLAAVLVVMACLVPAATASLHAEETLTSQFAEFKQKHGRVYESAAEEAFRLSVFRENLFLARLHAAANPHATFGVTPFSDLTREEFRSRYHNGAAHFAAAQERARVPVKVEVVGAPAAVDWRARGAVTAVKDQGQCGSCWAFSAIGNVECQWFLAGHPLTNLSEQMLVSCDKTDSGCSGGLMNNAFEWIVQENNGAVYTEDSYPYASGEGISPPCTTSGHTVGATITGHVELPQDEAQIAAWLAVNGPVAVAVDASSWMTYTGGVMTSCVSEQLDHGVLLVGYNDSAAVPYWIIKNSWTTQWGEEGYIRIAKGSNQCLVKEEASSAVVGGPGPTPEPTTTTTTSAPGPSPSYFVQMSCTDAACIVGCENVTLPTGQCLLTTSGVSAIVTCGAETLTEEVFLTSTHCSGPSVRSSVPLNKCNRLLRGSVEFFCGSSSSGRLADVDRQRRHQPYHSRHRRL

Series [3] in a line: Selectivity index, ratio of >90% maximum non-toxic concentration for BALB/c mouse splenocyte to IC50 for Trypanosoma cruzi Y strain trypomastigotes. The format is toxicity. Conditions: splenocytes, read-out: Selectivity Index. In outline:
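SI computed as highest non-toxic splenocyte concentration (>90% 3H-thymidine incorporation, 24 h) divided by trypomastigote IC50 (24 h, Neubauer motility count).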

In series [4] the target is Cruzipain (Trypanosoma cruzi) (UniProt P25779). Description: Inhibition of recombinant Trypanosoma cruzi cruzain at 300 uM using Z-FR-AMC as substrate and measured at 12 sec interval for 5 mins by fluorimetric analysis relative to control. In outline: (§1)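 Cruzain (1 nM) in 0.1 M sodium acetate pH 5.5, 0.01% Triton X-100, 1 mM β-mercaptoethanol, substrate Z-FR-AMC, no pre-incubation. Fluorescence read at 25 °C every 12 s for 5 min; rates from initial velocities versus DMSO control. Screened at 300, 200 or 100 (solubility-limited). Where inhibition exceeded 80%, IC50 came from seven concentrations by four-parameter variable-slope regression. At least two independent experiments, each in triplicate.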
Cruzipain (Trypanosoma cruzi), sequence (P25779 123-467 limits assumed): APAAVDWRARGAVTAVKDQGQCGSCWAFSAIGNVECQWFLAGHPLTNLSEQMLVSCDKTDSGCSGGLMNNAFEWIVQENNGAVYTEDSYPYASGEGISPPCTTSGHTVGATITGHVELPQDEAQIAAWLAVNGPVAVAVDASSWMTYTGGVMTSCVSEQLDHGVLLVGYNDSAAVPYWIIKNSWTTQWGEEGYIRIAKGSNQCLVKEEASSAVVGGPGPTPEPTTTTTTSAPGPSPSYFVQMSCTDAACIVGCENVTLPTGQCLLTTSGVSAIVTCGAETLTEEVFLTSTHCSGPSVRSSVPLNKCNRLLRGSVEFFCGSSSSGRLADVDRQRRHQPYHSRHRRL

Series [5] has the same target. In words: Inhibition of recombinant Trypanosoma cruzi cruzain at 200 uM using Z-FR-AMC as substrate and measured at 12 sec interval for 5 mins by fluorimetric analysis relative to control. In outline:
as §1

The subject of series [6] is Trypanosoma cruzi. In words: Induction of morphological changes in Trypanosoma cruzi trypomastigotes assessed as cytoplasmic vacuolization at 6.8 uM after 24 hrs by TEM analysis. It counts as functional, organism-based. In outline: (§2)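 Trypomastigotes cultured 24 h in RPMI 1640 pH 7.5 with 20 mM HEPES, 10% FBS, penicillin/streptomycin plus compound at 3.4 and 6.8. Parasites washed in PBS and fixed in 2.5% glutaraldehyde/4% formaldehyde in 0.1 M cacodylate pH 6.8, then postfixed in 2% OsO4. SEM samples were ethanol-dehydrated, critical-point dried and gold-coated. TEM samples were acetone-dehydrated, epon-embedded and stained with uranyl acetate/lead citrate. Untreated controls were included.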

The subject of series [7] is Trypanosoma cruzi. In words: Induction of morphological changes in Trypanosoma cruzi trypomastigotes assessed as membrane projections at 3.4 uM after 24 hrs by TEM analysis. It counts as functional, organism-based. Summed up: as §2
For series [8], the system named is Trypanosoma cruzi. Description: Induction of morphological changes in Trypanosoma cruzi trypomastigotes assessed as contortion of parasite body with presence of blebs in flagellum and parasite body at 3.4 uM after 24 hrs by SEM analysis. It counts as functional, organism-based. In outline:
as §2

Series [9] deals with Trypanosoma cruzi. In words: Induction of morphological changes in Trypanosoma cruzi trypomastigotes assessed as abnormal chromatin condensation at 3.4 to 6.8 uM after 24 hrs by TEM analysis. It counts as functional, organism-based. Conditions: dose 3.4-6.8 µM. Summed up: as §2
In series [10] the test system is Trypanosoma cruzi. Description: Induction of morphological changes in Trypanosoma cruzi trypomastigotes assessed as contortion of parasite body and alteration in morphology and size of flagellum at 6.8 uM after 24 hrs by SEM analysis. It counts as functional, organism-based. In outline: as §2
Series [11] deals with Trypanosoma cruzi. Description: Induction of morphological changes in Trypanosoma cruzi trypomastigotes assessed as alteration in reservosomes at 3.4 to 6.8 uM after 24 hrs by TEM analysis. Conditions: dose 3.4-6.8 µM. The format is functional, organism-based. Summed up: as §2
The subject of series [12] is Trypanosoma cruzi. In words: Induction of morphological changes in Trypanosoma cruzi trypomastigotes assessed as mitochondrial swelling at 3.4 to 6.8 uM after 24 hrs by TEM analysis. It counts as functional, organism-based. To be noted: dose 3.4-6.8 µM. In outline:
as §2

In series [13] the test system is Trypanosoma cruzi. In words: Induction of cytoplasmic vacuolization, irreversible lesions and changes in parasitic morphology in Trypanosoma cruzi trypomastigotes after 24 hrs by TEM analysis. The format is functional. Conditions: dose 3.4-6.8 µM. Summed up:
as §2

For series [14], the system named is Trypanosoma cruzi. Description: Induction of morphological changes in Trypanosoma cruzi trypomastigotes assessed as formation of membrane blebs at 3.4 to 6.8 uM after 24 hrs by TEM analysis. Conditions: dose 3.4-6.8 µM. The format is functional, organism-based. Summed up: as §2

Calls of active or inactive are those of the source. The calls are words filed in the database; no cut-off is given here. Where only a bound is given, the exact number is not on record here.

As to `CC/C(=N\NC(N)=S)c1cccc(Br)c1`, the IC50 in the series with Trypanosoma cruzi [1] worked out at 2.41 µM. This compound also returned an MNTC at 24 h in series [2] of 34.9 µM.
With `CC/C(=N\Nc1nc(-c2ccccc2)c(C)s1)c1cccc(Br)c1`, the IC50 came out at 4.79 µM with Trypanosoma cruzi [1] and 0.51 µM on Cruzipain. The selectivity ratio in [3] came to 2.6. In addition, the inhibition in series [4] was determined as 99.5%. In series [2], this compound had an MNTC at 24 h of 12.5 µM.
Consider `CC/C(=N\Nc1nc(-c2ccc(F)cc2)cs1)c1cccc(Br)c1`, for which the IC50 in the series on Trypanosoma cruzi [1] stood at 146 µM; at Cruzipain it was 16.5 µM. Moreover, in series [3], the selectivity ratio turned out to be 0.8. Besides, in series [4], the inhibition was found to be 95.8%. The MNTC at 24 h in series [2] was determined as 124 µM.
As to `CC/C(=N\N=C(/S)Nc1ccccc1)c1cccc(Br)c1`, the IC50 in the series with Trypanosoma cruzi [1] is 13.3 µM. In series [3], the selectivity ratio came out at 10.4. Further, in [5], the inhibition worked out at 49.5%. Also, the MNTC at 24 h in series [2] amounted to 138 µM.
For the compound `O=C(Cn1ccnc1[N+](=O)[O-])NCc1ccccc1` [BENZNIDAZOLE], the selectivity ratio in [3] came out at 15.4.
Take `CC/C(=N\Nc1nc(-c2ccc(Cl)cc2Cl)cs1)c1cccc(Br)c1`: the IC50 was determined as 59.2 µM in the series with Trypanosoma cruzi [1] and 15.1 µM on Cruzipain. The selectivity ratio in series [3] stood at 0.9. The inhibition in [4] stood at 99.7%. The same compound returned an MNTC at 24 h in series [2] of 54.9 µM.
Regarding `CC/C(=N\Nc1nc(-c2ccc(Cl)c(Cl)c2)cs1)c1cccc(Br)c1`, the figures for the 50% inhibitory concentration (IC50) in the series on Trypanosoma cruzi [1] and on Cruzipain were 130 µM and 11.3 µM, respectively. In series [3], the selectivity ratio was determined as 0.4. The inhibition in series [4] is 86.8%. In series [2], this compound registered an MNTC at 24 h of 54.9 µM.
Taken in the same sequence, the figures for `CC/C(=N\Nc1nc(-c2ccc(Br)cc2)c(C)s1)c1cccc(Br)c1` were 5.8 µM, 3.8 µM, 3.6, 100% and 20.9 µM.
`CC/C(=N\Nc1nc(-c2ccc(Cl)cc2)cs1)c1cccc(Br)c1`: the IC50 in the series with Trypanosoma cruzi [1] worked out at 140 µM; on Cruzipain, 32.7 µM. In addition, the selectivity ratio in [3] came to 0.8. Further, the inhibition in series [4] was determined as 90.4%. The same compound came in with an MNTC at 24 h in series [2] of 119 µM.
Taken in the same sequence, the figures for `CC/C(=N\Nc1nc(-c2ccc3ccccc3c2)cs1)c1cccc(Br)c1` were 51 µM, 9.5 µM, more than 4.5, 88.2% and more than 229 µM.
Taken in the same sequence, the figures for `CC/C(=N\Nc1nc(-c2ccccc2)cs1)c1cccc(Br)c1` were 5.51 µM, 44.6 µM, 11.7, 80.7% and 64.7 µM.
In the case of `CC/C(=N\N=c1/scc(-c2ccccc2)n1-c1ccccc1)c1cccc(Br)c1`, the IC50 in the series with Trypanosoma cruzi [1] is 53.1 µM. The selectivity ratio in series [3] worked out at 0.9. In [2], this compound showed an MNTC at 24 h of 50.8 µM.
With `CC/C(=N\N=c1/scc(-c2ccc(OC)cc2)n1C)c1cccc(Br)c1`, in the series on Trypanosoma cruzi [1], the IC50 came out at 76.6 µM. Moreover, the selectivity ratio in [3] was 0.7. Also, in [5], the inhibition turned out to be 33.1%. Also, in series [2], the MNTC at 24 h was determined as 58.1 µM.
Regarding `CC/C(=N\Nc1nc(-c2ccc([N+](=O)[O-])cc2)cs1)c1cccc(Br)c1`, the IC50 with Trypanosoma cruzi [1] was 60 µM. In series [3], the selectivity ratio was more than 3.9. In series [4], the inhibition worked out at 68.9%. Also, the MNTC at 24 h in series [2] is more than 232 µM.
As to `CC/C(=N\Nc1nc(-c2ccc(C)cc2)cs1)c1cccc(Br)c1`, the results for the IC50 in the series on Trypanosoma cruzi [1] and at Cruzipain were 16.6 µM and 19.2 µM, respectively. The selectivity ratio in series [3] was determined as 7.5. The inhibition in [4] amounted to 97.7%. The compound also returned an MNTC at 24 h in series [2] of 125 µM.
Take `CC/C(=N\Nc1nc(-c2ccc(OC)cc2)cs1)c1cccc(Br)c1`: the IC50 in the series with Trypanosoma cruzi [1] worked out at 3.84 µM. The result in the series with Trypanosoma cruzi [6], in the series with Trypanosoma cruzi [7], in the series with Trypanosoma cruzi [8], in the series on Trypanosoma cruzi [9], in the series on Trypanosoma cruzi [10] and in the series on Trypanosoma cruzi [11] was Active. Moreover, the outcome in the series with Trypanosoma cruzi [12] and in the series with Trypanosoma cruzi [14] was Active. Moreover, the selectivity ratio in series [3] turned out to be 31.3. Moreover, the inhibition in series [4] was 72%. In series [2], the MNTC at 24 h is 120 µM. Also, the Activity result in the series with Trypanosoma cruzi [13] was “Dose-dependent effect”.
On to `CC/C(=N\N=C(/S)NC)c1cccc(Br)c1`, for which the IC50 with Trypanosoma cruzi [1] came to 36.3 µM. Further, the selectivity ratio in [3] is 0.9. In addition, in series [5], the inhibition worked out at 11.7%. Moreover, in series [2], the MNTC at 24 h was 33.3 µM.
On to `CC/C(=N\Nc1nc(-c2ccc(-c3ccccc3)cc2)cs1)c1cccc(Br)c1`, for which, in the series on Trypanosoma cruzi [1], the IC50 was 3.35 µM. For the same compound, the selectivity ratio in series [3] was more than 64.5. For the same compound, the inhibition in series [4] worked out at 18.1%. The compound also gave an MNTC at 24 h in [2] of more than 216 µM.
As for `CC/C(=N\Nc1nc(-c2cccc([N+](=O)[O-])c2)cs1)c1cccc(Br)c1`, the IC50 was determined as 15.1 µM in the series on Trypanosoma cruzi [1] and 14.6 µM on Cruzipain. Further, the selectivity ratio in series [3] was 1.5. Besides, the inhibition in [4] stood at 85.3%. The MNTC at 24 h in series [2] was 23.2 µM.

One may read the IC50 as the concentration that gives 50% inhibition. For orientation: inhibition means how much of the control response was suppressed.
